# Reference: ChEMBL document CHEMBL1811897, “Nicotinic acetylcholine receptor efficacy and pharmacological properties of 3-(substituted phenyl)-2β-substituted tropanes” (J Med Chem, 2010)
# pIC50: −log10 of the molar value. Active and inactive are the calls of the source.
# Legend:
# [1] = target: Sodium-dependent noradrenaline transporter (Homo sapiens, UniProt P23975); assay: Inhibition of human NET expressed in HEK293 cells assessed as inhibition of [3H]NE reuptake after 10 mins by scintillation counting; assay type: cell-based
# Sodium-dependent noradrenaline transporter, sequence (P23975 whole entry): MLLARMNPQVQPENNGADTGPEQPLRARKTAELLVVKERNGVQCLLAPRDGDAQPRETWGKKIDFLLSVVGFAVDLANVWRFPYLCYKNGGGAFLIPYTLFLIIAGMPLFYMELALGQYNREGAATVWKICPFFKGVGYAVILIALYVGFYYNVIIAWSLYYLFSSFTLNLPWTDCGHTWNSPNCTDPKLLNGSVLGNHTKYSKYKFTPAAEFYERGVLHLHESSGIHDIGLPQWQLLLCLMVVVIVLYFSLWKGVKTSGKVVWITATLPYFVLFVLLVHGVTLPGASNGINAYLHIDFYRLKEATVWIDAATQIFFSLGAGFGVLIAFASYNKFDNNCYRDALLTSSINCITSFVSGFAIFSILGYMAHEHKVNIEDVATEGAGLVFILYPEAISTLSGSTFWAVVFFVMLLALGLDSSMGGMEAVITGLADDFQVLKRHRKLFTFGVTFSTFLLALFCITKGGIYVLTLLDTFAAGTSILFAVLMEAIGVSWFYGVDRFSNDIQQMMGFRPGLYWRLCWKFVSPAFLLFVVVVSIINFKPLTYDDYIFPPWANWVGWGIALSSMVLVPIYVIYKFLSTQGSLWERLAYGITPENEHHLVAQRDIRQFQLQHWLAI
# Mus musculus [2] = assay: Inhibition of nicotine-induced antinociception activity in ICR mouse assessed as paw licking and jumping latency dministered subcutaneously 15 mins prior to nicotine challenge and measured after 5 mins of 2.5 mg/kg nicotine challenge by hot plate test; assay type: functional, organism-based; set-up: dose 2.5 mg/kg, route subcutaneous
# Method in brief: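 Hot plate was held at 55 °C with a 40 s cutoff. End-point was paw lick or jump. Control latency was measured twice, ≥10 min apart. Response was calculated as %MPE. Groups of 8–12; AD50 from ≥4 doses.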
# Mus musculus [3] = assay: Inhibition of nicotine-induced antinociception activity in ICR mouse assessed as latency to remove tail administered subcutaneously 15 mins prior to nicotine challenge and measured after 5 mins of 2.5 mg/kg nicotine challenge by tail-flick test; assay type: functional, organism-based; set-up: dose 2.5 mg/kg, route subcutaneous
# Method in brief: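 Radiant heat was aimed at the upper tail, with a 10 s cutoff. Baseline latency was 2–4 s for each mouse. Response was expressed as %MPE. AD50 with confidence limits came from ≥4 doses and ≥8 mice per dose.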
# [4] = target: Cannabinoid receptor 1 (Homo sapiens) (UniProt P21554); assay: Positive allosteric modulator activity at CB1 receptor
# Cannabinoid receptor 1 (Homo sapiens), sequence (P21554 whole entry): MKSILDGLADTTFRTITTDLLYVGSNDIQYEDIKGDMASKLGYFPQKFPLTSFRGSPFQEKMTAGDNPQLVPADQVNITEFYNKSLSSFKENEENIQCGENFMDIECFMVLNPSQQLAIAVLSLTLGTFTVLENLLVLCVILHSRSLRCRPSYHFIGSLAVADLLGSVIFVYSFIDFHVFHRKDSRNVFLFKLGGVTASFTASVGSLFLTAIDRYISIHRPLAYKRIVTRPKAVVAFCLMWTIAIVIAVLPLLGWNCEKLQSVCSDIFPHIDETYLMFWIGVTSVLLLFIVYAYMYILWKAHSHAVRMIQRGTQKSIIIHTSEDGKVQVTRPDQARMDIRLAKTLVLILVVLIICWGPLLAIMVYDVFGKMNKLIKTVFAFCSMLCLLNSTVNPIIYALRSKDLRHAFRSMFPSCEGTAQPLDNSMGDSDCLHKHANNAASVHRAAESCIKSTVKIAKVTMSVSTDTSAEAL
# [5] = target: Sodium-dependent dopamine transporter (Homo sapiens, UniProt Q01959); assay: Inhibition of human DAT expressed in HEK293 cells assessed as inhibition of [3H]DA reuptake after 10 mins by scintillation counting; assay type: cell-based
# Sodium-dependent dopamine transporter, sequence (Q01959 whole entry): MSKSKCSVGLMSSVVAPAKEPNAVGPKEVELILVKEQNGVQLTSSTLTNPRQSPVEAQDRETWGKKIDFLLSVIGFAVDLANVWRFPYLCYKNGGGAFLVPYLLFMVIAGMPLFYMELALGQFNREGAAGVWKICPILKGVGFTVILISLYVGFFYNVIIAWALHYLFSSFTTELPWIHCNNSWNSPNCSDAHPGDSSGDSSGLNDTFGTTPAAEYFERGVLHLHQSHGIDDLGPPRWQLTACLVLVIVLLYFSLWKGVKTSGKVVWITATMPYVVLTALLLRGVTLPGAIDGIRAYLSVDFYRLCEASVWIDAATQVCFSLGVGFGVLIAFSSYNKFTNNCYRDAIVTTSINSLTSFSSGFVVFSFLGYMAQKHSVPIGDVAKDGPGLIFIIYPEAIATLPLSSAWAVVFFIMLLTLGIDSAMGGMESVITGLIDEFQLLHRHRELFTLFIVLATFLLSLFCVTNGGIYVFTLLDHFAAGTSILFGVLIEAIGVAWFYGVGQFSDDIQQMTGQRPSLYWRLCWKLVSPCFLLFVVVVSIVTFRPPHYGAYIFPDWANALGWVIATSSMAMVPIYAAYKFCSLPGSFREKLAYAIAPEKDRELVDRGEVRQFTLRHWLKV
# [6] = target: T1, Neuronal acetylcholine receptor; alpha4/beta4 (Homo sapiens, UniProt P30926+P43681); assay: Agonist activity against human alpha4beta4 nAChR in SHEP1 cells assessed as 86Rb+ efflux at 5 nM to 100 uM; assay type: functional, cell-based
# Method in brief: (§1)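 Test ligands were applied alone at ~5 nM to 100 μM in 86Rb+ efflux assays. Cells were TE671/RD (endogenous muscle-type α1*), SH-SY5Y (endogenous α3β4*) or transfected SH-EP1 (human α4β2 or α4β4). Non-specific efflux was subtracted. Intrinsic activity was normalized to specific efflux, defined as efflux with fully efficacious carbamylcholine minus efflux with buffer alone.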
# [7] = target: Sodium-dependent serotonin transporter (Homo sapiens, UniProt P31645); assay: Inhibition of human SERTexpressed in HEK293 cells assessed as inhibition of [3H]5HT reuptake after 10 mins by scintillation counting; assay type: cell-based
# [8] = target: T2, Acetylcholine receptor; alpha1/beta1/delta/gamma (Homo sapiens, UniProt P02708+P07510+P11230+Q07001); assay: Antagonist activity against human muscle-type alpha1beta1gammadelta nAChR in TE671/RD cells assessed as inhibition of carbamylcholine induced 86Rb+ efflux; assay type: functional, cell-based
# T2 sequence (P02708 whole entry): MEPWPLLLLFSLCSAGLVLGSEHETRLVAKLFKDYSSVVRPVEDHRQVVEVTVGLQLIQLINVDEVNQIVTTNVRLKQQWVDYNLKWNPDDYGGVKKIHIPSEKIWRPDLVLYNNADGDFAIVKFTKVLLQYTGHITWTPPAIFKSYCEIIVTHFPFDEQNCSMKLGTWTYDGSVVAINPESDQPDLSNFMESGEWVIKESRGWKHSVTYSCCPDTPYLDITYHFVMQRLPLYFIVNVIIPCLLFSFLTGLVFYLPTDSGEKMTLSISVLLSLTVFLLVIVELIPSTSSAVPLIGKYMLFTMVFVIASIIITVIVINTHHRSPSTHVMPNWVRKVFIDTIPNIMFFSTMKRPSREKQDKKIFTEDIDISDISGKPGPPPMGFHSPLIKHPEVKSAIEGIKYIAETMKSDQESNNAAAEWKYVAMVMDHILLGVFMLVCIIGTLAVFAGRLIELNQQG
# T2 sequence (P07510 whole entry): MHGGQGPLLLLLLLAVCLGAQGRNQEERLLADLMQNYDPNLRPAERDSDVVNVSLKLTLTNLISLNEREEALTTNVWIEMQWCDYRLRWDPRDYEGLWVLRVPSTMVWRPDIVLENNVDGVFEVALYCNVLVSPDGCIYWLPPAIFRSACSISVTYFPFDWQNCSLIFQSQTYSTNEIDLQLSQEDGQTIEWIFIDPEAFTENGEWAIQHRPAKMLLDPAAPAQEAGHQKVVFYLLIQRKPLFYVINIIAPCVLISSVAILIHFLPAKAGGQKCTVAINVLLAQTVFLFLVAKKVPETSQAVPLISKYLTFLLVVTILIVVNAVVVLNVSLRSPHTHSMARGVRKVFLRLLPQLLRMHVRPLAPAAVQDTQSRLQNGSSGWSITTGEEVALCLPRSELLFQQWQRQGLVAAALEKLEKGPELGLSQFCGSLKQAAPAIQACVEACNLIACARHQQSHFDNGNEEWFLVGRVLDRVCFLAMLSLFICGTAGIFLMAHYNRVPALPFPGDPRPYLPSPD
# T2 sequence (P11230 whole entry): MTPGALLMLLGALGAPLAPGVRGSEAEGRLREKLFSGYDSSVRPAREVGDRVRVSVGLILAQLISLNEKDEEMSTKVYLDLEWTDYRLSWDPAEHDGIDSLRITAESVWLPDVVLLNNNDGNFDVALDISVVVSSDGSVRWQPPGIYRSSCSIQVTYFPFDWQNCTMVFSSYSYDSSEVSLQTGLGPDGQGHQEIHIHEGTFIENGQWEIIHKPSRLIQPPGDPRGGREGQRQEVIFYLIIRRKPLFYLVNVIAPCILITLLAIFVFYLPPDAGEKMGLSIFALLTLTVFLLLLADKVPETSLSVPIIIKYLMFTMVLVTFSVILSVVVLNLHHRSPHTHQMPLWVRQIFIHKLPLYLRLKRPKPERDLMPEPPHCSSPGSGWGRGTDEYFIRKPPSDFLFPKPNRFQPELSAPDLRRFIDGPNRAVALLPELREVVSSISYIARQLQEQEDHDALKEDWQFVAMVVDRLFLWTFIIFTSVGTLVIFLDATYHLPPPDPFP
# T2 sequence (Q07001 whole entry): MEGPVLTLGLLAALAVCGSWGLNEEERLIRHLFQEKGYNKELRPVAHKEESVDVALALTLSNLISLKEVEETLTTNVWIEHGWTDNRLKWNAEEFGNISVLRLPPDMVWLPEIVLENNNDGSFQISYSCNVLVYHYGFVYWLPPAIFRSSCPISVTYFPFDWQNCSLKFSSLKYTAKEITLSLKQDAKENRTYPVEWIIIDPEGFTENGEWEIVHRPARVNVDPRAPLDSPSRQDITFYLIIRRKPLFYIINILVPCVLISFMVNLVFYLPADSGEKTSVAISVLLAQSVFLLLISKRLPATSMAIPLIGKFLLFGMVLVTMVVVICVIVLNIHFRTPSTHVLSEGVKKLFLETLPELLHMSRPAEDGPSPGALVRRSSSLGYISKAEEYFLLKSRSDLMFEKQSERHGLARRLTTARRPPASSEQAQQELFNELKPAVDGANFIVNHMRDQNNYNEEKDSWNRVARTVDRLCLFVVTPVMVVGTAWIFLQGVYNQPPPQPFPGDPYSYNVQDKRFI
# Method in brief: (§2)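 86Rb+ efflux was evoked by carbamylcholine at its EC80–EC90 concentration, with test ligand present. Cells were TE671/RD (α1*), SH-SY5Y (α3β4*) or transfected SH-EP1 (α4β2 or α4β4). For weak antagonists the minimum was fixed at 0%.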
# Mus musculus [9] = assay: Inhibition of nicotine-induced hypolocomotion in ICR mouse assessed as number of photocell interruption dministered subcutaneously 15 mins prior to nicotine challenge and measured after 5 mins of […] nicotine challenge; assay type: functional, organism-based; set-up: dose 1.5 mg/kg, route subcutaneous
# [10] = target: T1, Neuronal acetylcholine receptor; alpha4/beta4; assay: Antagonist activity against human alpha4beta4 nAChR in SHEP1 cells assessed as inhibition of carbamylcholine induced 86Rb+ efflux; assay type: functional, cell-based; method in brief: as §2
# Mus musculus [11] = assay: Inhibition of nicotine-induced conditioned place preference in ICR mouse assessed as activity count and time spent in chamberdministered subcutaneously 15 mins prior to 0.5 mg/kg nicotine challenge up to 4 days using photosensors; assay type: functional, organism-based; set-up: dose 0.5 mg/kg, route subcutaneous
# Method in brief: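 Unbiased three-compartment CPP in male ICR mice. Day 1: 5 min confinement to the middle compartment, then 15 min free access; mice were grouped by equal bias. Days 2–4: vehicle or test drug s.c. 15 min before nicotine (0.5 mg/kg s.c.) in the paired side, with saline on the opposite side, 20 min sessions. Day 5: drug-free test with photosensor recording. AD50 from ≥3 doses, ≥8 mice per dose.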
# Mus musculus [12] = assay: Antipyretic activity against nicotine-induced hypothermia in ICR mouse assessed as change in rectal temperature dministered subcutaneously 15 mins prior to nicotine challenge and measured after 30 mins of 2.5 mg/kg nicotine challenge; assay type: functional, organism-based; set-up: dose 2.5 mg/kg, route subcutaneous
# Method in brief: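 Male ICR mice (20–25 g) were pretreated with saline or test drug 15 min before s.c. nicotine at 2.5 mg/kg. Rectal temperature was read by thermistor probe (24 mm insertion) just before and 30 min after nicotine, and the change was taken. Ambient temperature was 21–24 °C. AD50 with confidence limits came from ≥4 doses and ≥8 mice per dose.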
# [13] = target: T3, Neuronal acetylcholine receptor; alpha4/beta2 (Homo sapiens, UniProt P17787+P43681); assay: Agonist activity at human alpha4beta2 nAChR in SHEP1 cells assessed as 86Rb+ efflux at 5 nM to 100 uM; assay type: functional, cell-based; method in brief: as §1
# T3 sequence (P17787 whole entry): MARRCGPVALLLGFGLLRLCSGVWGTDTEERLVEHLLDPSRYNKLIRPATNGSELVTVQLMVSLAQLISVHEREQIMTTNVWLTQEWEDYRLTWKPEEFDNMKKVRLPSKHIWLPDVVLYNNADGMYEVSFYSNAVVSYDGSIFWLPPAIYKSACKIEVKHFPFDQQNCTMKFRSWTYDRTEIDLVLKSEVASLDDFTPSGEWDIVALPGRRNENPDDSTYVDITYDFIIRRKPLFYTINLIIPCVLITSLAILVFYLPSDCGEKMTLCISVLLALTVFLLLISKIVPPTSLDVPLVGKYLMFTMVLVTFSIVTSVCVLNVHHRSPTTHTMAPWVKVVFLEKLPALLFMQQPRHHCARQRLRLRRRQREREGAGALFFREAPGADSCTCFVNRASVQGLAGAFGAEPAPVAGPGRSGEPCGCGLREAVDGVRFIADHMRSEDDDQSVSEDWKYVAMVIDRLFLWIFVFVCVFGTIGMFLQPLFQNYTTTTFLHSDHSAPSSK
# T3 sequence (P43681 whole entry): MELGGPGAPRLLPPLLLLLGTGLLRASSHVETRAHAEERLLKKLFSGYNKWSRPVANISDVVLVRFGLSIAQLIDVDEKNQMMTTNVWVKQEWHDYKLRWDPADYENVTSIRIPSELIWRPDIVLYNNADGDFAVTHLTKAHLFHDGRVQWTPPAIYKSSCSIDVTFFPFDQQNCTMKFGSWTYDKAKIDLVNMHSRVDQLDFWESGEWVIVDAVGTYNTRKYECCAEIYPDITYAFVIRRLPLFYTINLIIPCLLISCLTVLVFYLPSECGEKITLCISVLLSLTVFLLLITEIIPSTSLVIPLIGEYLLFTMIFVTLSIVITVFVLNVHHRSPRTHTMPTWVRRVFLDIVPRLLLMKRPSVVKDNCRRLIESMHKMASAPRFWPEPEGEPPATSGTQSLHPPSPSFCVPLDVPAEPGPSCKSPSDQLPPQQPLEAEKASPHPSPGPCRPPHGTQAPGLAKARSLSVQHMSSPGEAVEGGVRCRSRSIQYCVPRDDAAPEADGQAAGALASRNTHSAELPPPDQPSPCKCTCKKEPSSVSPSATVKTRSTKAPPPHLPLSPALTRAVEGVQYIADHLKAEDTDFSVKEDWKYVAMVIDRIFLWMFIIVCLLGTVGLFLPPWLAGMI
# [14] = target: T3, Neuronal acetylcholine receptor; alpha4/beta2; assay: Antagonist activity against human alpha4beta2 nAChR in SHEP1 cells assessed as inhibition of carbamylcholine induced 86Rb+ efflux; assay type: functional, cell-based; method in brief: as §2
# [15] = target: T2, Acetylcholine receptor; alpha1/beta1/delta/gamma; assay: Agonist activity at human muscle-type alpha1beta1gammadelta nAChR in TE671/RD cells assessed as 86Rb+ efflux at 5 nM to 100 uM; assay type: functional, cell-based; method in brief: as §1
structure (smiles),measurement,setting,value
Cc1ccc([C@H]2C[C@@H]3CC[C@H]([C@H]2c2cc(-c4ccc(Cl)cc4)no2)N3C)cc1,pIC50,[1],6.51
same,IC50,Mus musculus [2],> 20 mg/kg
same,IC50,Mus musculus [3],> 20 mg/kg
same,Activity,[4],Active
same,pIC50,[5],7.96
same,Activity,[6],inactive
same,pIC50,[7],< 4.00
same,pIC50,[8],4.02
same,IC50,Mus musculus [9],8.7 mg/kg
same,pIC50,[10],4.24
same,IC50,Mus musculus [11],0.013 mg/kg
same,IC50,Mus musculus [12],> 20 mg/kg
same,Activity,[13],inactive
same,pIC50,[14],3.03
same,Activity,[15],inactive
